# A selection: hits, their analogues and other compounds. The true share with any hit is near 1.6%.
# PKA-R2B act: activates the human PKA-R2B holoenzyme complex; 340,000 tested, 0.079% active; activation, % at 11.4 µM; PKA-R2B holoenzyme dissociation, Cy5-IP20 fluorescence polarization; R2B truncated from residue 108, S112A mutant; 0% DMSO only, 100% 113 µM cGMP; P22694+P31323;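 active = activation above a cutoff set at the mean over all compounds plus 3 SD, cut at about 18% in these data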;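 also: higher means more holoenzyme dissociation and a rise in polarization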
# PKA-R1A activ: activates the PKA-R1A holoenzyme complex | activation, % at 11.4 µM | 340,000 tested, 0.083% active | P00514+P68181 | PKA-R1A dissociation, Cy5-IP20 fluorescence polarization; scaled: DMSO 0%, 113 µM cGMP 100%;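 active = percent activation above the mean of all tested compounds plus 3 SD, cut at about 19% in these data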;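 also: higher means more PKAc released from R1A so a rise in polarization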
# NR2E3 ag-1: activates human photoreceptor nuclear receptor NR2E3 | AID 2300 | Q9Y5X4 | GST-NR2E3/biotin-RetCOR TR-FRET, 1536-well | 320,000 tested, 0.12% active | inhibition of corepressor binding, % at 4.78 µM;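 active = percent inhibition above the cutoff of mean plus 3 SD of all tested compounds, set per screening campaign, cut at about 20% in these data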;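 also: 0% = DMSO wells and 100% = biotin wells as full block of FRET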
# Target sequence (Q9Y5X4 whole entry, looked up): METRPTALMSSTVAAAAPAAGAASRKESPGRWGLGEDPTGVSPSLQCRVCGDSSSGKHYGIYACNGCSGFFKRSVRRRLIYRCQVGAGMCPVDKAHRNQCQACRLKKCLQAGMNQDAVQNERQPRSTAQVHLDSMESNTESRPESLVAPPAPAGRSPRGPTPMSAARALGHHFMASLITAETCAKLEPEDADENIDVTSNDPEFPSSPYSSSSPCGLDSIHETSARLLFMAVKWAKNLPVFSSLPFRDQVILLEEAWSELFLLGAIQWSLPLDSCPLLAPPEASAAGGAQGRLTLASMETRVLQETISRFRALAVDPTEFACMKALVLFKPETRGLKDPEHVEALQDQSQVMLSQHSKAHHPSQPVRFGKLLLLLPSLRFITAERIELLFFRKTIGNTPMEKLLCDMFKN
#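 System: GST-NR2E3 and biotin-RetCOR proteins; probe or stimulus: 7 nM biotin-RetCOR; doses: compound at 4.8 µM, single dose; schedule: Compound–protein incubation for 5 h at 4 °C; detection: time-resolved FRET; read-out: percent inhibition; controls: biotin wells as high control, 0.6% DMSO wells as low control; format: 1536-well plates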
# NR2E3 ag-2: human photoreceptor-specific nuclear receptor agonism; Q9Y5X4; CHO-S Gal4-NCOR/VP16-NR2E3 two-hybrid, luciferase; inhibition of corepressor binding, % at 3.98 µM; 360,000 tested, 0.35% active; AID 602229;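 active = inhibition above the mean of all tested compounds plus 3 SD, cut at about 70% in these data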;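 also: 0% = DMSO with NR2E3 transfected cells and 100% = cells lacking NR2E3 construct; higher means lower luciferase signal from less NR2E3 corepressor binding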
# Rev-erbA mod: modulates human Rev-erb alpha binding to DNA; P20393; Rev-erbα–FITC-DNA binding, fluorescence polarization, 90 min; activity, % at 10 µM; 370,000 tested, 0.79% active;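 active = activity above about 14%, limit read from the data; passing the limit was not always enough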;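 also: 0% = DMSO wells with 35 nM protein and 100% = DMSO wells with 750 nM protein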
# PG9 Ab binder: small molecules binding HIV-1 gp120 antibody PG9; TR-FRET gp120-PG9 antibody binding; 360,000 tested, 0.43% active; inhibition, % at 6.7 µM; AID 624416; in the data active = inhibition above about 8.5%
# NR2E3 ag confirm: confirmation of human NR2E3 agonists | shares compounds with NR2E3 ag-2 | CHO-S mammalian two-hybrid NR2E3-NCOR, luciferase luminescence | inhibition, % at 3.98 µM | 2,300 tested, 51% active | AID 624378;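 active = average inhibition above a cutoff equal to the mean inhibition of all tested compounds plus one SD, cut at about 70% in these data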;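 also: 0% = DMSO in NR2E3 cells and 100% = DMSO in cells lacking NR2E3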
# VP16 counter: GAL4-VP16 reporter inhibition in NR2E3 agonist counterscreen | shares compounds with NR2E3 ag-2 | CHO-S GAL4-VP16 luciferase reporter, luminescence | inhibition, % at 3.98 µM | 2,300 tested, 29% active | AID 624379;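 active = mean inhibition above a cutoff equal to the average over all tested compounds plus one standard deviation, cut at about 70% in these data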;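 also: luciferase from a UAS reporter driven by GAL4-VP16 transactivation; 0% = DMSO with VP16-transfected cells and 100% = DMSO with cells lacking VP16; higher means less reporter light so more repression of VP16 activity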
# * hit, by the source's call; / = not tested or not shown.
SMILES,PKA-R2B act,PKA-R1A activ,NR2E3 ag-1,NR2E3 ag-2,Rev-erbA mod,PG9 Ab binder,NR2E3 ag confirm,VP16 counter
CCOC(=O)[C@@H](CCc1ccccc1)N[C@@H](C)C(=O)N1CCC[C@H]1C(=O)O,/,/,/,/,4.5,/,/,/
Cn1nc(C(F)(F)F)c(/C=N/OC(=O)c2ccccc2)c1SCc1ccccc1Cl,-16.9,-13.7,-4.6,64.6,1.8,-2.3,70.6*,69.5
Cc1ccc(Nc2nc(N)c([N+](=O)[O-])c(N3CCOCC3)n2)cc1C,0.8,-5.0,-2.4,47.6,0.9,-0.1,5.9,-17.8
COc1cc2nc(=S)n3[nH]c(CCn4nc(C)cc4C)nc3c2cc1OC,-5.3,-2.5,-0.9,85.3*,3.9,-1.1,8.9,-13.5
O=C(Cc1cccc2ccccc12)NCC(=O)N1CCN(CC(=O)Nc2ccc(F)cc2)CC1,-10.1,-3.9,/,27.1,-2.0,1.1,/,/
CCN(CC)C(=O)C1CCN(S(=O)(=O)c2ccc3oc4ccccc4c3c2)CC1,-4.3,-7.5,-0.4,76.8*,-1.6,-3.8,64.8,58.4
O=C(c1ccco1)N1CCN(S(=O)(=O)c2ccc(Oc3ccccc3)cc2)CC1,-5.7,6.8,0.6,48.5,1.1,0.9,48.3,65.6
Cc1ccc(S(=O)(=O)N[C@H](C(=O)OCC(=O)NC(=O)Nc2ccc3c(c2)OCCO3)C(C)C)cc1,6.5,7.6,0.9,-0.6,1.6,0.9,/,/
COC(=O)C1CN(C2CCCC2)CCS(=O)(=O)N1Cc1ccc(F)cc1 (configuration not stated),/,/,/,/,-5.9,/,/,/
O=C(Nc1nc(-c2ccc(Cl)cc2Cl)cs1)c1ccc(OCC2CCCO2)cc1 (configuration not stated),-4.6,-4.9,6.3,-8.1,-0.8,1.1,/,/
CCc1ccc(CCNC(=O)OC2CC3CC2[C@H]2CCCCN2[C@H]3C)cc1 (some centres not stated),/,/,/,/,1.9,/,/,/
CCOC(=O)c1cc2sc(C)cc2n1CC(=O)Nc1ccc2c(c1)OCCO2,-5.1,-3.3,-8.7,-40.6,3.3,0.6,/,/
Brc1ccc(N/N=C(/N=Nc2nn[nH]n2)c2ccccc2)cc1,3.7,-4.0,0.1,72.1*,3.6,-2.2,94.2*,35.3
CC(C)CSc1nnc(-c2ccco2)n1C,/,/,/,/,3.2,/,/,/
CN(C)c1nc(=NCc2ccco2)ss1,-0.4,0.2,-5.4,76.4*,/,/,9.4,-7.6
O=C(Cc1cccc2ccccc12)NCC(=O)N1CCN(Cc2cccc(C(F)(F)F)c2)CC1,-1.5,-14.6,2.6,58.6,2.3,-0.8,49.5,42.2
COC(=O)[C@]12C[C@H](CC(=O)NCc3cccs3)C(=O)N(Cc3ccco3)C1=C[C@H](C(C)C)O[C@@H]2C1CC1,/,/,/,/,1.1,/,/,/
Cc1cc(C)cc(-n2ncc3c2CCCC3NC(=O)C2(C(N)=O)CC2)c1 (configuration not stated),-5.5,-10.1,-0.9,11.8,-6.4,-2.0,/,/
CN(Cc1ccccc1Cl)C(=O)CN1C(=O)C2(OCCCO2)c2ccccc21,/,/,/,/,-1.7,/,/,/
Cc1cc(C(=O)NC2CCCc3c2cnn3-c2ccc(C)c(C)c2)n(C)n1 (configuration not stated),-0.9,3.5,-0.5,111.2*,-4.8,0.9,98.3*,88.4*
CC(=O)C1(C(=O)NCc2ccccc2)CC(c2ccccc2C(F)(F)F)=NO1 (configuration not stated),/,/,/,/,-5.0,/,/,/
Cc1cccc(C(=O)Nc2ccc3c(c2)C(=O)NC3=O)c1,-4.1,-4.7,0.0,-28.7,-2.6,-0.1,/,/
CC(C)CC1C(=O)N2CCC[C@H]2C2(O)O[C@](NC(=O)C3C=C4c5cccc6[nH]c(Br)c(c56)C[C@H]4N(C)C3)(C(C)C)C(=O)N12 (some centres not stated),/,/,/,/,2.6,/,/,/
Cc1ccc(OCC(=O)c2cc(C)n(Cc3cccs3)c2C)c([N+](=O)[O-])n1,-5.2,-4.8,1.3,84.0*,2.2,-0.4,92.9*,87.7*
Cc1cccn2c(=O)c3cc(C(=O)NC4CCCCC4)c(=N)n(Cc4ccccc4)c3nc12,3.3,7.3,3.1,-1.0,5.8,1.0,/,/
SMILES,PKA-R2B act,PKA-R1A activ,NR2E3 ag-1,NR2E3 ag-2,Rev-erbA mod,PG9 Ab binder,NR2E3 ag confirm,VP16 counter
O=C(O)C1=C(CSc2nnnn2CS(=O)(=O)O)CS[C@@H]2[C@@H](NC(=O)[C@H](O)c3ccccc3)C(=O)N12,/,/,/,/,1.1,/,/,/
Cc1sc2nc(SCC(=O)c3ccc(O)c(O)c3)n(C)c(=O)c2c1C,/,/,/,/,-27.6,/,/,/
CN=C(NC)NCc1ccccc1,/,/,/,/,6.5,/,/,/
COc1ccc(CNc2ncnc3sccc23)cc1,-3.3,-9.7,3.8,93.6*,4.7,0.7,81.6*,62.6
Cc1cccn2c(Nc3ccccc3)c(-c3ccccn3)nc12,-11.4,-7.4,-2.0,81.6*,2.4,-0.4,3.4,9.2
CCCCCCCCNS(=O)(=O)/C=C/c1ccccc1CNC(=O)OC(C)(C)C,/,/,/,/,-0.2,/,/,/
O=C(/C=C/c1ccc(OCCCF)cc1)Nc1ccnc(-c2ccncc2)n1,-17.6,-5.6,0.2,-11.9,-2.5,-1.2,/,/
Cc1c(C(=O)Nc2ccc(S(N)(=O)=O)cc2)oc2ccc(Cl)cc12,6.0,-9.4,1.6,-2.4,5.5,3.5,/,/
O=C(Nc1ccc(Br)cc1)c1ccc(F)c(S(=O)(=O)NCc2cccs2)c1,-1.9,-15.3,1.1,82.6*,1.1,-1.0,96.7*,82.3*
O=S(=O)(c1ccccc1)N1CCN(c2cccc(Cl)c2)CC1,-4.5,-1.7,-4.8,10.2,-3.0,-0.1,/,/
CCCCCCCCN1CCS(=O)(=O)N(Cc2ccc(OC)cc2)C(C(=O)OC)C1 (configuration not stated),/,/,/,/,2.4,/,/,/
CCN(CC)CCN1C(=O)C(O)=C(C(=O)c2cc3cccc(OC)c3o2)C1c1cccs1 (configuration not stated),/,/,12.8,/,/,/,/,/

# Source: PubChem BioAssay
